The text below walks through data of ChEMBL document CHEMBL1140844, “2-[(3-Methoxyphenylethyl)phenoxy]-based ABCB1 inhibitors: effect of different basic side-chains on their biological properties” (J Med Chem, 2008).

Data set [1] addresses T1, Broad substrate specificity ATP-binding cassette transporter ABCG2 (Homo sapiens, UniProt Q9UNQ0).
T1 sequence (Q9UNQ0 whole entry): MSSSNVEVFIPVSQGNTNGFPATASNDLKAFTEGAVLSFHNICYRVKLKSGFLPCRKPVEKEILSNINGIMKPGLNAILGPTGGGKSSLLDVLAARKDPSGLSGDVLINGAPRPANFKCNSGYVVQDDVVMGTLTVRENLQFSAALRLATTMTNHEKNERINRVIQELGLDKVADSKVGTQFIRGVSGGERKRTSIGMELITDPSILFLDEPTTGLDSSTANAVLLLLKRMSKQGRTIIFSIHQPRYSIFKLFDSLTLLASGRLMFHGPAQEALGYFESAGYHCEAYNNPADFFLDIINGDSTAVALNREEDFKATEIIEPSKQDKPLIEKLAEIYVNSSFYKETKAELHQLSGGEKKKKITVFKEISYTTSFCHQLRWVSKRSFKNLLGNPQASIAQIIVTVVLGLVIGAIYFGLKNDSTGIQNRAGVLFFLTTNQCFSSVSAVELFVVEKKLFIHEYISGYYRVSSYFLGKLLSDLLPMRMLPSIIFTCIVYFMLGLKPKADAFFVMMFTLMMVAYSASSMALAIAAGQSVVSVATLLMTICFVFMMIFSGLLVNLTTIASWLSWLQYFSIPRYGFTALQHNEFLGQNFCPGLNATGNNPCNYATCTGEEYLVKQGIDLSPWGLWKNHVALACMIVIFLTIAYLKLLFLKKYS
The data set is described as follows: Inhibition of ABCG2.

Data set [2] has as its target T2, ATP-dependent translocase ABCB1 (Homo sapiens, UniProt P08183). The data set is described as follows: Inhibition of ABCB1.
Data set [3] has as its target T2, ATP-dependent translocase ABCB1. The data set is described as follows: Inhibition of ABCB1 in human Caco-2 cells assessed as ATPase activation at 100 uM after 2 hrs. In kind it is cell-based. The conditions noted are these: caco-2, 2 h. The method in brief: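 Caco-2 cells seeded at 2 × 10⁴ cells/well and held overnight at 37 °C, 5% CO2. Exposed to compound in complete medium for 2 h at 37 °C. Cells then lysed and ATP read by luciferase luminescence after 10 min dark adaptation. Tested at 100 µM; a positive response is reported as a percentage.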

For data set [4], the system named is Caco-2. The data set is described as follows: Ratio of apparent permeability from basolateral to apical over apical to basolateral side of human Caco-2 cells after 120 mins by UV-visible spectroscopy. The note with it: caco-2, 2 h.
In data set [5] the target is T3, ABCG2 (Homo sapiens, UniProt Q9UNQ0).
T3 sequence (Q9UNQ0 whole entry): T1 sequence (Q9UNQ0 whole entry)
The data set is described as follows: Inhibition of ABCG2 in human Caco-2 cells assessed as [3H]mithoxatrone accumulation at 100 uM. In kind it is cell-based. The note with it: probe [3H]mithoxatrone. The essentials:
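Caco-2 monolayers grown 21 days (TEER >800 Ω × cm²). 20 nM [3H]mitoxantrone added basolaterally with or without compound at 100 µM, 120 min at 37 °C. Apical appearance measured by scintillation counting. Result is % inhibition from the radioactivity difference with and without compound.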

Data set [6] deals with T4, 5-hydroxytryptamine receptor 1A (Homo sapiens, UniProt P08908).
T4 sequence (P08908 whole entry): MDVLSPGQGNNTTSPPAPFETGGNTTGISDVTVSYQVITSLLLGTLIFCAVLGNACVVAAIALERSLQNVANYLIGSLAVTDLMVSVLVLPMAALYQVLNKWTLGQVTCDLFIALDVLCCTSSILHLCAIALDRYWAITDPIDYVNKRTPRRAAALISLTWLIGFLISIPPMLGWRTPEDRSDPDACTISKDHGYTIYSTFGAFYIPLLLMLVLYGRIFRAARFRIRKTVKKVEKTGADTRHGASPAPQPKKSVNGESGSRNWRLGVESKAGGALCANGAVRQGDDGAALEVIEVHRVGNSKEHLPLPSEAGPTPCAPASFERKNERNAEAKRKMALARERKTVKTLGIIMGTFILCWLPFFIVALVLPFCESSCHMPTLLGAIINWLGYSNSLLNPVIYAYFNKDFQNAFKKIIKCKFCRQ
The data set is described as follows: Displacement of [3H]8-OH-DPAT from human cloned 5-HT1A receptor expressed in human HeLa cells. In kind it is cell-based. The method in brief:
(§1)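 Compounds at 0.1 nM–10 µM in 50 mM Tris-HCl pH 7.4, 5 mM MgSO4, 120 min at 37 °C. Filtered on PEI-soaked GF/C. Nonspecific binding with 10 µM 8-OH-DPAT. […] Mean of three experiments, triplicate samples.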

Data set [7] has as its target T5, D(2) dopamine receptor (Homo sapiens, UniProt P14416). The data set is described as follows: Displacement of [3H]spiroperidol from human cloned dopaminergic D2 receptor expressed in rat C6 cells. In kind it is cell-based.
Data set [8] deals with T2, ATP-dependent translocase ABCB1. As to the kind of experiment: Inhibition of ABCB1 transfected in MDCK cells assessed as increase in calcein-AM accumulation. In kind it is cell-based.
Data set [9] has the same target. As to the kind of experiment: Inhibition of ABCB1-mediated [3H]vinblastine transportation in human Caco-2 cells. In kind it is cell-based. The method in brief:
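Caco-2 monolayers grown 21 days (TEER >800 Ω × cm²). 20 nM [3H]vinblastine added to the basolateral side with or without compound (200 nM–400 µM) for 120 min at 37 °C. Appearance on the apical side measured by scintillation counting. IC50 from nonlinear fit. Mean of three experiments, triplicate samples.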

Data set [10] concerns the target T6, 5-hydroxytryptamine receptor 1A (Homo sapiens) (UniProt P08908).
T6 sequence (whole entry): T4 sequence (P08908 whole entry)
The data set is described as follows: Displacement of [3H]8-OH-DPAT from human cloned 5-HT1A receptor expressed in human HeLa cells at 10 uM. In kind it is cell-based. The method in brief: as §1

Data set [11] deals with ABCB1 (Homo sapiens, UniProt P08183). The data set is described as follows: Activation of ABCB1 in human Caco-2 cells assessed as ATPase activation at 100 uM after 2 hrs.
ABCB1, sequence (P08183 whole entry): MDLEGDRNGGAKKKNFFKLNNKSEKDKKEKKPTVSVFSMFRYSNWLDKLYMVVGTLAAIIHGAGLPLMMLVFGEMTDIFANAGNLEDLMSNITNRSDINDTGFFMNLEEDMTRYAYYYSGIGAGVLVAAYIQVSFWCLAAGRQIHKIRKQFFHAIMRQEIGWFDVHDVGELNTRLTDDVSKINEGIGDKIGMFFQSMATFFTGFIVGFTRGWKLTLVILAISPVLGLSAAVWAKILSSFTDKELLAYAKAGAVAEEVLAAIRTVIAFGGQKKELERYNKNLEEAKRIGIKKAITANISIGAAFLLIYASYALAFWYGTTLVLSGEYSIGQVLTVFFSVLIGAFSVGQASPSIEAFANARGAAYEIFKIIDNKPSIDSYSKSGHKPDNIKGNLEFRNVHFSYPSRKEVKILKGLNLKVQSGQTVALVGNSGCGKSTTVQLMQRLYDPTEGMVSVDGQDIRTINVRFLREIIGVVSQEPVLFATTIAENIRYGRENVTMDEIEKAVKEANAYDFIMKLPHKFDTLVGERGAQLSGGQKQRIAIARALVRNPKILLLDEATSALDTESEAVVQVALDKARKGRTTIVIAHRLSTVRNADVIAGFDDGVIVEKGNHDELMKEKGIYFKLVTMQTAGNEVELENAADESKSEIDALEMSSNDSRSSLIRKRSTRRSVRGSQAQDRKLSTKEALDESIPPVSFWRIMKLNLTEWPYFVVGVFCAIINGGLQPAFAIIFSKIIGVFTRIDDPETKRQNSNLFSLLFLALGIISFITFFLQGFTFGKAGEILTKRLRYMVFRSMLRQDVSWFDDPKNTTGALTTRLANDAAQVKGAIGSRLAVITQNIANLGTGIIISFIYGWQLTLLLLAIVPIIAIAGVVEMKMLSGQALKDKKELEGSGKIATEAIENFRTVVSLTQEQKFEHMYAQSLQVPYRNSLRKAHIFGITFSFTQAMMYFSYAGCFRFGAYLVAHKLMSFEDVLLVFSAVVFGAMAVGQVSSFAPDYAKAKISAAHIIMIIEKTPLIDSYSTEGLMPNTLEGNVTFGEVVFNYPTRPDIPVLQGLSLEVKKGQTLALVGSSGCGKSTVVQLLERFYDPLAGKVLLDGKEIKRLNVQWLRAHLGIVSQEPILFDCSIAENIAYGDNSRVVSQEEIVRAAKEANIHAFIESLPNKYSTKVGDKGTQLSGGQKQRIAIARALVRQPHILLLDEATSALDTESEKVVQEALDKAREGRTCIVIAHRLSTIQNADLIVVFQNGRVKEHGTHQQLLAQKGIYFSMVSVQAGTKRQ
Data set [12] addresses T5, D(2) dopamine receptor. The data set is described as follows: Displacement of [3H]spiroperidol from human cloned dopaminergic D2 receptor expressed in rat C6 cells at 10 uM. In kind it is cell-based. The method in brief:
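Buffer was 50 mM Tris, 10 mM MgCl2, 1 mM EDTA, pH 7.4. Incubated 60 min at 27 °C, then filtered on PEI-soaked GF/C. Nonspecific binding with 10 µM haloperidol.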

The structures appear in SMILES notation.

T2 sequence (P08183 whole entry): as above
T5 sequence (P14416 whole entry): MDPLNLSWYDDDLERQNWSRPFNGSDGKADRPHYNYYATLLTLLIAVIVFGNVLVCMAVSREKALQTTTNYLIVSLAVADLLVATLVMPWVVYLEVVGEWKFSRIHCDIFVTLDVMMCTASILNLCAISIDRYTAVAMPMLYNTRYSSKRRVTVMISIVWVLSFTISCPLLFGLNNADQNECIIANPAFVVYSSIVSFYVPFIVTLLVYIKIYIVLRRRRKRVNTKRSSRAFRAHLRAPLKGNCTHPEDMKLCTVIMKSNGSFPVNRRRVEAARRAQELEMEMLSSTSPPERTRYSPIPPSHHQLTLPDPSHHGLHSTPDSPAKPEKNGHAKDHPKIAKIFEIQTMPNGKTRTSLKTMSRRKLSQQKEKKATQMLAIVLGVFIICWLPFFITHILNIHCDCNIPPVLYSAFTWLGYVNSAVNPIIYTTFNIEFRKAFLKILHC

As for `COc1cccc(CCc2ccccc2OCc2cccc(OC)c2OC)c1`, the IC50 in data set [1] turned out to be 120 µM.
Take `COc1cccc(CCc2ccccc2NCc2cccc(OC)c2OC)c1`: the IC50 in data set [2] was determined as 85 nM; in [1], 1.5 µM.
As for `COc1cccc(CCc2ccccc2OCCCCN2CCN(c3ncccn3)CC2)c1`, in data set [3], the Activity result is listed as “Not Active”. In [4], the Ratio is reported as 8.2. In addition, in [5], the inhibition at 100 µM stood at 16%. The Ki was 0.558 µM in data set [6] and 854 nM in data set [7]. Also, the IC50 in data set [8] is 1170 nM; in data set [9], 200 nM.
As for `COc1cccc(CCc2ccccc2NCc2ccc(OC)c(OC)c2)c1`, the IC50 in data set [2] is 180 nM; in data set [1] it was 0.5 µM.
Consider `COc1cccc(CCc2ccccc2OCCCCCN2CCc3cc(OC)c(OC)cc3C2)c1`, for which the Ratio in [4] was found to be 4.9. The Ki in [6] is > 5 µM; in [7], > 1000 nM. The inhibition in [10] amounted to 22%; in data set [12], 18%. The IC50 in data set [8] is 110 nM; in data set [9], 350 nM. Further, the activation at 2 h, 100 µM in data set [11] came out at 20%.
As to `COc1cccc(CCc2ccccc2OCCCCN2CCN(c3cccc(C(F)(F)F)c3)CC2)c1`, the Activity entry in [3] is given as “Not Active”. For the same compound, the Ratio in data set [4] amounted to 4.4. Further, the inhibition at 100 µM in data set [5] turned out to be 24%. Also, the Ki was > 5 µM in [6] and > 1000 nM in data set [7]. For the same compound, the inhibition in data set [10] worked out at 36%; in [12] it was 27%. The IC50 in [8] was 1790 nM; in data set [9], 750 nM.
Take `COc1cccc(CCc2ccccc2OCCCCN2CCN(C)CC2)c1`: in [3], the Activity result was “Not Active”. For the same compound, the Ratio in data set [4] was 6.3. Further, the Ki was > 5 µM in data set [6] and > 1000 nM in [7]. Besides, the inhibition is 38% in [10] and 14% in data set [12]. Further, the IC50 in [8] is 4780 nM; in data set [9] it was 150 nM.
Turning to `COc1cccc(CCc2ccccc2OCCN2CCc3cc(OC)c(OC)cc3C2)c1`, the Ratio in data set [4] worked out at 6.4. Moreover, the Ki in [6] was > 5 µM; in data set [7], > 1000 nM. The inhibition worked out at 26% in [10] and 12% in data set [12]. In addition, the IC50 in data set [8] was 780 nM; in data set [9], 750 nM. Moreover, the activation at 2 h, 100 µM in [11] came out at 55%.
With `COc1cccc(CCc2ccccc2OCc2ccc(OC)c(OC)c2)c1`, the figures for the IC50 in data set [2] and in data set [1] were 650 nM and 150 µM, respectively.
